Assay results pooled from the literature.
Protocols differ between the studies behind these lines.
Organism: Enterobacter cloacae
Read-out: microbial growth

C/C(=C\c1ccc(C#N)cc1)C(=O)Nc1ccc(C(=O)N[C@@H](CC(N)=O)C(=O)Nc2ccc(C(=O)Nc3ccc(C(=O)Nc4ccc(C(=O)O)cc4)c(O)c3OC(C)C)cc2)cc1
MIC (DSM30054): > 64 µg/mL

CC(C)CNc1nc(Cl)c2c(c1O)C(=O)C1=C(O)[C@]3(O)C(=O)C(C(N)=O)=C(O)[C@@H](N(C)C)[C@@H]3C[C@@H]1C2.Cl.Cl.Cl
MIC (broth dilution; ATCC13047): > 32 µg/mL

CNC(=O)c1cc(Oc2ccc(NC(=O)Nc3ccc(Cl)c(C(F)(F)F)c3)cc2)ccn1
MIC (DSM30054): > 100 µM

CN(C)[C@@H]1C(O)=C(C(N)=O)C(=O)[C@@]2(O)C(O)=C3C(=O)c4c(cc5ccc(CN6CC(F)(F)C6)cc5c4O)C[C@H]3C[C@@H]12
MIC (broth dilution; ATCC13047): 32 µg/mL

Cc1nc(Cl)c2c(c1O)C(=O)C1=C(O)[C@]3(O)C(=O)C(C(N)=O)=C(O)[C@@H](N(C)C)[C@@H]3C[C@@H]1C2.Cl
MIC (broth dilution; ATCC13047): 32 µg/mL

C[C@@H](O)[C@H]1C(=O)N2C(C(=O)O)=C(S[C@@H]3CN[C@H](C(=O)N(C)C)C3)[C@H](C)[C@H]12
MIC: 1.3 µM

CO[C@@H](C(N)=O)[C@H](NC(=O)c1ccc(NC(=O)c2ccc(C#N)cc2)cc1)C(=O)Nc1ccc(C(=O)Nc2ccc(C(=O)Nc3ccc(C(=O)O)cc3)c(O)c2OC(C)C)cc1
MIC (DSM30054): > 64 µg/mL

O=C(Nc1ccc2c(c1)OC(F)(F)O2)Nc1ccc(Cl)c(C(F)(F)F)c1
MIC (DSM30054): > 100 µM

CN(C)CCOc1c2c(c(O)c3cc(CN4CCC4)ccc13)C(=O)C1=C(O)[C@]3(O)C(=O)C(C(N)=O)=C(O)[C@@H](N(C)C)[C@@H]3C[C@@H]1C2
MIC (broth dilution; ATCC13047): > 32 µg/mL

CN(C)[C@@H]1C(O)=C(C(N)=O)C(=O)[C@@]2(O)C(O)=C3C(=O)c4c(O)cnc(Cl)c4C[C@H]3C[C@@H]12.Cl
MIC (broth dilution; ATCC13047): 8 µg/mL

Cc1c(CN(C)C(=O)/C=C/c2cnc3c(c2)CC(CCN)C(=O)N3)oc2ccccc12.Cl (centres unmarked)
MIC (broth dilution; BAA2341): 16 µg/mL
